Measurements as given in ChEMBL document CHEMBL4017453, “Design, synthesis and optimization of bis-amide derivatives as CSF1R inhibitors” (Bioorg Med Chem Lett, 2017).
In brackets after ≈: the same amount, converted by molar mass. Activity calls are given as the source filed them. The rule behind the calls is not given here.

Experiments:
[1] = Growth inhibition of mouse BMMC at 1 uM after 72 hrs by CellTiter-Glo luminescent assay relative to control; assay type: functional; conditions: read-out: GI
Summary of the method: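 Cell viability in primary mouse bone marrow-derived macrophages, which depend on CSF1 for survival; inhibition measured at 1 single concentration.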

[2] = target: Mast/stem cell growth factor receptor Kit (Homo sapiens, UniProt P10721); assay: Inhibition of human c-Kit using poly[Glu:Tyr] (4:1) as substrate measured after 2 hrs in presence of [33gammaP]ATP by […] ion exchange chromatographic method
Sequence of Mast/stem cell growth factor receptor Kit (P10721 whole entry): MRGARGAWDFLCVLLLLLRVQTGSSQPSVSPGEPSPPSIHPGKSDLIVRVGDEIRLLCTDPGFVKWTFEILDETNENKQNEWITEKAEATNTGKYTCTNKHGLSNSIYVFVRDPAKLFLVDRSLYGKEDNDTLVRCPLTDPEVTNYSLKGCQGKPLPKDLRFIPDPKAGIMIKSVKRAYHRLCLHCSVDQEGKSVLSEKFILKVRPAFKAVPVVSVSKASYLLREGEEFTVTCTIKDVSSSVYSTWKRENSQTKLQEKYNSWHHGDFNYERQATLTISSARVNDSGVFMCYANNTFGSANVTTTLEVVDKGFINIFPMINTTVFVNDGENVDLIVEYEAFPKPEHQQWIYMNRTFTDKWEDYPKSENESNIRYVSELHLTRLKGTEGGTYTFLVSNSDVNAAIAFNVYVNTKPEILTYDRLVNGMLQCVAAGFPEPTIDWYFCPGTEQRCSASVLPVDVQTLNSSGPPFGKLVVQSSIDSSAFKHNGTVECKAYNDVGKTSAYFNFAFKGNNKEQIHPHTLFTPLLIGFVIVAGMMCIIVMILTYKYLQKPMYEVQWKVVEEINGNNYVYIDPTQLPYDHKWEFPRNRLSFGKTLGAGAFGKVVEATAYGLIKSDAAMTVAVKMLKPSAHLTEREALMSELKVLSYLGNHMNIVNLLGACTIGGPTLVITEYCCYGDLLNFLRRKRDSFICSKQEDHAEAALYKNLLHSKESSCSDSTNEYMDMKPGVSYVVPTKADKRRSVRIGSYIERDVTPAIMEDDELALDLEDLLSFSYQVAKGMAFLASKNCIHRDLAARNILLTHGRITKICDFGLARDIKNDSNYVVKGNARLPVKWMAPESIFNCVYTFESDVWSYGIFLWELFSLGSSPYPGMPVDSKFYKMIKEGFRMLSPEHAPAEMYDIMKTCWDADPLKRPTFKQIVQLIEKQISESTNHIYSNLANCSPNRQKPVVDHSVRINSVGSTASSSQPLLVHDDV
Summary of the method: (§1)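 Radiometric kinase assay: enzyme incubated with [γ-33P]-ATP and peptide substrate; IC50 curves fitted per compound. Selectivity expressed as c-Kit IC50 over CSF1R IC50.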

[3] = Stability in human liver microsomes assessed as compound remaining at 1 uM after 30 mins in presence of NADPH by LC/MS/MS analysis; assay type: ADME, microsome; conditions: read-out: Stability
Summary of the method: (§2)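 Metabolic stability in human or mouse liver microsomes supplemented with NADPH; reported as percent of parent remaining relative to time-zero control.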

[4] = Stability in mouse liver microsomes assessed as compound remaining at 1 uM after 30 mins in presence of NADPH by LC/MS/MS analysis; assay type: ADME, microsome; conditions: read-out: Stability; summary of the method: as §2
Liver [5] = assay: Drug level in mouse liver microsomes treated with N-(4-methyl-3-(3-(1-methyl-1H-pyrazol-4-yl)benzamido)phenyl)-4-((4-methylpiperazin-1-yl)methyl)-3-(trifluoromethyl)benzamide at 10 uM measured after 1 hr in presence of NADPH; assay type: ADME, microsome
RAW264.7 = assay: Growth inhibition of mouse RAW264.7 cells at 1 uM after 72 hrs by CellTiter-Glo luminescent assay relative to control; assay type: functional; conditions: for inhibition of growth at 1 µM: RAW264.7, 72 h, read-out: GI
[6] = Apparent permeability from apical to basolateral side in human Caco2 cells at 10 uM incubated for 60 mins by LC-MS/MS analysis; assay type: ADME, cell-based, Caco-2; conditions: for Papp A→B at 1 h, 10 µM: Caco-2
Summary of the method: (§3)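 Caco2 monolayer permeability measured in apical-to-basolateral and basolateral-to-apical directions; mean Papp with SD reported, efflux ratio calculated from the two directions.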

[7] = Apparent permeability from basolateral to apical side in human Caco2 cells at 10 uM incubated for 60 mins by LC-MS/MS analysis; assay type: ADME, cell-based, Caco-2; conditions: for Papp B→A at 1 h, 10 µM: Caco-2; summary of the method: as §3
[8] = Cmax in CD-1 mouse plasma at 2 mg/kg, iv; assay type: ADME, organism-based; parameters: dose 2 mg/kg, route intravenous
Summary of the method: (§4)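 Mice given a single IV dose (2 mg/kg) or oral dose (10 mg/kg); plasma levels followed over time. AUClast taken from time 0 to last quantifiable concentration; Cmax and Tmax read from observed profile; CL is systemic clearance and Vss volume at steady state, both from IV; oral bioavailability derived from PO versus IV exposure.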

[9] = AUC (0 to last) in CD-1 mouse at 2 mg/kg, iv; assay type: ADME, organism-based; parameters: dose 2 mg/kg, time 0 - last, route intravenous; conditions: in vivo; summary of the method: as §4
[10] = Terminal half life in CD-1 mouse at 2 mg/kg, iv; assay type: ADME, organism-based; conditions: in vivo, read-out: beta t1/2 (converted); summary of the method: as §4
[11] = Systemic clearance in CD-1 mouse at 2 mg/kg, iv; assay type: ADME, organism-based; conditions: in vivo; summary of the method: as §4
[12] = Volume of distribution at steady state in CD-1 mouse at 2 mg/kg, iv; assay type: ADME, organism-based; conditions: in vivo, read-out: Vdss; summary of the method: as §4
[13] = Cmax in CD-1 mouse plasma at 10 mg/kg, po; assay type: ADME, organism-based; parameters: dose 10 mg/kg, route oral; summary of the method: as §4
[14] = AUC (0 to last) in CD-1 mouse at 10 mg/kg, po; assay type: ADME, organism-based; parameters: dose 10 mg/kg, route oral, time 0 - last; conditions: in vivo; summary of the method: as §4
[15] = Terminal half life in CD-1 mouse at 10 mg/kg, po; assay type: ADME, organism-based; conditions: in vivo, read-out: beta t1/2 (converted); summary of the method: as §4
[16] = Tmax in CD-1 mouse at 10 mg/kg, po; assay type: ADME, organism-based; conditions: in vivo; summary of the method: as §4
[17] = Oral bioavailability in CD-1 mouse at 10 mg/kg; assay type: ADME, organism-based; conditions: in vivo; summary of the method: as §4
[18] = Kinetic solubility of the compound in PBS buffer at pH 7.4 at […] after 1 hr by nephelometry; assay type: physicochemical; conditions: read-out: Kinetic_solubility
Summary of the method: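 Kinetic solubility determined in isotonic phosphate buffer.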

[19] = Stability in human plasma assessed as compound remaining at 1 uM after 4 hrs by LC/MS/MS analysis; assay type: ADME, cell-free; conditions: read-out: Stability
Summary of the method: (§5)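 Test article incubated 4 h in human or mouse plasma to probe amidase hydrolysis; percent parent remaining versus time-zero control.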

[20] = Stability in mouse plasma assessed as compound remaining at 1 uM after 4 hrs by LC/MS/MS analysis; assay type: ADME, cell-free; conditions: read-out: Stability; summary of the method: as §5
Liver [21] = assay: Drug metabolism in mouse liver microsomes assessed as demethylation by measuring N-(4-methyl-3-(3-(1-methyl-1H-pyrazol-4-yl)benzamido)phenyl)-4-(piperazin-1-ylmethyl)-3-(trifluoromethyl)benzamide level at 10 uM measured after 1 hr in presence of NADPH; assay type: ADME, microsome
[22] = Clearance in iv dosed mouse; assay type: ADME, organism-based; conditions: in vivo; summary of the method: as §4
[23] = target: Macrophage colony-stimulating factor 1 receptor (Homo sapiens, UniProt P07333); assay: Inhibition of human CSF1R using poly[Glu:Tyr] (4:1) as substrate incubated for 2 hrs in presence of [33gammaP]ATP by P81 ion exchange chromatographic method
Sequence of Macrophage colony-stimulating factor 1 receptor (P07333 whole entry): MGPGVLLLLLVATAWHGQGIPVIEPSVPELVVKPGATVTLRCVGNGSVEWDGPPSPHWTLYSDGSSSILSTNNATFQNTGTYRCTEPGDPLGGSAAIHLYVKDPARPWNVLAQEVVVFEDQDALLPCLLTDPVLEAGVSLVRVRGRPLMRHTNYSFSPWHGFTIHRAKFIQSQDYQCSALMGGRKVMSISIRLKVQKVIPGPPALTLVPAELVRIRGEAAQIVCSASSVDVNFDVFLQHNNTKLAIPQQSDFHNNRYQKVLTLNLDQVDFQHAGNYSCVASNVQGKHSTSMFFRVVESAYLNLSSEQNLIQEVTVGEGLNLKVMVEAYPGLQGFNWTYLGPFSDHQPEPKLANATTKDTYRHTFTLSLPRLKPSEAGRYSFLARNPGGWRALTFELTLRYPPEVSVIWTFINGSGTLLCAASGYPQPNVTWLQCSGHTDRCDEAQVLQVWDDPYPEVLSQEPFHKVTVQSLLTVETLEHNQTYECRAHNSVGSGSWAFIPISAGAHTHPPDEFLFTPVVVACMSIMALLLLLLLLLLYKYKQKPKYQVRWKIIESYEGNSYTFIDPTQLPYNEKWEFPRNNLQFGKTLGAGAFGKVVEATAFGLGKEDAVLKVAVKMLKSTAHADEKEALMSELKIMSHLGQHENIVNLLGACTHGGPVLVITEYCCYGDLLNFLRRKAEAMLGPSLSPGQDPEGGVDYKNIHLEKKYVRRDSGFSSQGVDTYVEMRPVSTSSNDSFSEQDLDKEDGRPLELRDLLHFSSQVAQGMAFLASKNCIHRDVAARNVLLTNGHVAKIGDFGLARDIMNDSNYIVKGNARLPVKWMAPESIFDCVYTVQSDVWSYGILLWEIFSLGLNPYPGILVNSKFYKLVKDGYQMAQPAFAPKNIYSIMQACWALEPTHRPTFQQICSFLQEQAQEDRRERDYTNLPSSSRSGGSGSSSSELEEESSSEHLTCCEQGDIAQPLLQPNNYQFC

Homo sapiens = species: Homo sapiens; assay: Selectivity ratio of IC50 for human c-Kit to IC50 for human CSF1R; summary of the method: as §1

Cc1ccc(NC(=O)c2ccc(CN3CCNCC3)c(C(F)(F)F)c2)cc1NC(=O)c1cccc(-c2cnn(C)c2)c1
inhibition of growth at 1 µM [1]: 44% | IC50 [2]: 3000 nM | remaining at 0.5 h, 1 µM [3]: 85% | remaining at 0.5 h, 1 µM [4]: 72% | Drug metabolism (Liver [5]): Metabolite_Detected

Cc1ncc(NC(=O)c2cccc(C(F)(F)F)c2)cc1NC(=O)c1cncc(-c2cnn(C)c2)c1
inhibition of growth at 1 µM [1]: 87% | IC50 [2]: 180 nM | growth inhibition (GI) (RAW264.7): inactive | remaining at 0.5 h, 1 µM [3]: 60% | remaining at 0.5 h, 1 µM [4]: 57% | Papp ([6]; caco-2, 1 h, 10 µM): 0.5 ×10⁻⁶ cm/s | Papp ([7]; caco-2, 1 h, 10 µM): 36.3 ×10⁻⁶ cm/s

Cc1ccc(C(=O)Nc2ccc(CN3CCN(C)CC3)c(C(F)(F)F)c2)cc1NCc1cccc(-c2cccs2)c1
IC50 [2]: > 10000 nM

Cc1ccc(NC(=O)c2cccc(C(F)(F)F)c2)cc1NC(=O)c1cccc(-c2cnn(C)c2)c1
IC50 [2]: 130 nM | growth inhibition (GI) (RAW264.7): inactive | remaining at 0.5 h, 1 µM [3]: 68% | remaining at 0.5 h, 1 µM [4]: 74%

Cc1ccc(NC(=O)c2ccc(CN3CCN(C)CC3)c(C(F)(F)F)c2)cc1NC(=O)c1cccc(-c2cccnc2)c1
inhibition of growth at 1 µM [1]: 84% | IC50 [2]: 900 nM | growth inhibition (GI) (RAW264.7): inactive

Cc1ccc(NC(=O)c2ccc(CN3CCN(C)CC3)c(C(F)(F)F)c2)cc1NC(=O)c1cccc(-c2ccccn2)c1
inhibition of growth at 1 µM [1]: 31% | IC50 [2]: 15000 nM | growth inhibition (GI) (RAW264.7): inactive

Cc1ccc(NC(=O)c2cccc(C(F)(F)F)c2)cc1NC(=O)c1cnc(N)nc1
inhibition of growth at 1 µM [1]: 86% | IC50 [2]: 820 nM | growth inhibition (GI) (RAW264.7): inactive | remaining at 0.5 h, 1 µM [3]: 91% | remaining at 0.5 h, 1 µM [4]: 65% | Papp A→B at 1 h, 10 µM [6]: 0.1 ×10⁻⁶ cm/s | Papp B→A at 1 h, 10 µM [7]: 5.3 ×10⁻⁶ cm/s

Cc1ccc(C(=O)Nc2ccc(CN3CCN(C)CC3)c(C(F)(F)F)c2)cc1NC(=O)c1cccc(-c2cccs2)c1
inhibition of growth at 1 µM [1]: 22% | IC50 [2]: 440 nM | inhibition of growth at 1 µM (RAW264.7): 7%

Cc1ccc(NC(=O)c2cccc(C(F)(F)F)c2)cc1NC(=O)c1cncc(-c2cnn(C)c2)c1
inhibition of growth at 1 µM [1]: 96% | IC50 [2]: 60 nM | growth inhibition (GI) (RAW264.7): inactive | remaining at 0.5 h, 1 µM [3]: 37% | remaining at 0.5 h, 1 µM [4]: 63% | Cmax [8]: 3550 nM | AUC(0-t) [9]: 2.24 µM·h | half-life [10]: 52.2 min | clearance [11]: 31 mL/min/kg | Vd [12]: 1.1 L/kg | Cmax [13]: 4600 nM | AUC(0-t) [14]: 6.94 µM·h | half-life [15]: 108 min | Tmax [16]: 30 min | bioavailability [17]: 64% | Papp A→B at 1 h, 10 µM [6]: 12.5 ×10⁻⁶ cm/s | Papp B→A at 1 h, 10 µM [7]: 32.5 ×10⁻⁶ cm/s

Cc1ccc(NC(=O)c2ccc(CN3CCN(C)CC3)c(C(F)(F)F)c2)cc1NC(=O)c1cccc(-c2cnn(C)c2)c1
inhibition of growth at 1 µM [1]: 81% | IC50 [2]: 740 nM | growth inhibition (GI) (RAW264.7): inactive | solubility kinetic at 1 h [18]: 4.7 µM (≈ 2.78 µg/mL) | remaining at 0.5 h, 1 µM [3]: 46 to 47% | remaining at 0.5 h, 1 µM [4]: 7% | remaining at 4 h, 1 µM [19]: 95% | remaining at 4 h, 1 µM [20]: 67% | Cmax [8]: 850 nM | AUC(0-t) [9]: 0.27 µM·h | half-life [10]: 13.8 min | clearance [11]: 210 mL/min/kg | Vd [12]: 4.23 L/kg | Cmax [13]: 160 nM | AUC(0-t) [14]: 0.16 µM·h | half-life [15]: 79.2 min | Tmax [16]: 15 min | bioavailability [17]: 11% | Drug metabolism (Liver [21]): Metabolite_Detected | clearance [22]: 210 mL/min/kg

Cc1ccc(C(=O)Nc2ccc(CN3CCN(C)CC3)c(Cl)c2)cc1NC(=O)c1cccc(-c2cccs2)c1
inhibition of growth at 1 µM [1]: 20% | IC50 [2]: 2700 nM | inhibition of growth at 1 µM (RAW264.7): 4%

Cc1ccc(C(=O)Nc2ccc(CN3CCN(C)CC3)cc2)cc1NC(=O)c1cccc(-c2cccs2)c1
inhibition of growth at 1 µM [1]: 11% | IC50 [23]: > 10000 nM | IC50 [2]: > 10000 nM | inhibition of growth at 1 µM (RAW264.7): 8%

Cc1ccc(NC(=O)c2ccc(CN3CCN(C)CC3)c(C(F)(F)F)c2)cc1NC(=O)c1cccc(-c2ccncc2)c1
inhibition of growth at 1 µM [1]: 72% | IC50 [2]: 390 nM | growth inhibition (GI) (RAW264.7): inactive

Cc1ccc(NC(=O)c2ccc(CN3CCN(C)CC3)c(C(F)(F)F)c2)cc1NC(=O)c1cccc(-c2cncnc2)c1
inhibition of growth at 1 µM [1]: 76% | IC50 [2]: 5970 nM | growth inhibition (GI) (RAW264.7): inactive

Cc1ccc(NC(=O)c2ccc(CN3CCN(C)CC3)c(C(F)(F)F)c2)cc1NC(=O)c1cccc(-c2cccs2)c1
IC50 [2]: 1680 nM

Cc1ccc(C(=O)Nc2ccc(CN3CCN(C)CC3)c(C(F)(F)F)c2)cc1NC(=O)c1cccc(-c2cccnc2)c1
inhibition of growth at 1 µM [1]: 61% | IC50 [2]: 210 nM | inhibition of growth at 1 µM (RAW264.7): 6%

Cc1ccc(NC(=O)c2ccc(CN3CCN(C)CC3)c(C(F)(F)F)c2)cc1NC(=O)c1cccc(-c2nn[nH]n2)c1
inhibition of growth at 1 µM [1]: 2.4% | IC50 [2]: 7500 nM | growth inhibition (GI) (RAW264.7): inactive

Cc1ccc(NC(=O)c2ccc(CN3CCN(C)CC3)c(C(F)(F)F)c2)cc1NC(=O)c1cccc(-c2cn[nH]c2)c1
inhibition of growth at 1 µM [1]: 80% | IC50 [23]: < 0.5 nM | IC50 [2]: 20 nM | growth inhibition (GI) (RAW264.7): inactive | Ratio IC50 (Homo sapiens): > 40

Cc1ccc(CNc2ccc(CN3CCN(C)CC3)c(C(F)(F)F)c2)cc1NC(=O)c1cccc(-c2cccs2)c1
IC50 [2]: 270 nM

CN1CCN(Cc2ccc(NC(=O)c3ccc(Cl)c(NC(=O)c4cccc(-c5cccs5)c4)c3)cc2C(F)(F)F)CC1
inhibition of growth at 1 µM [1]: -7% | IC50 [2]: 190 nM | inhibition of growth at 1 µM (RAW264.7): 8%

Cc1ccc(C(=O)Nc2ccc(CN3CCN(C)CC3)c(C(F)(F)F)c2)cc1NC(=O)c1cccc(-c2cncnc2)c1
inhibition of growth at 1 µM [1]: 64% | IC50 [2]: 310 nM | inhibition of growth at 1 µM (RAW264.7): 9%

Cc1ccc(C(=O)N(C)c2ccc(CN3CCN(C)CC3)c(C(F)(F)F)c2)cc1NC(=O)c1cccc(-c2cccs2)c1
IC50 [2]: 5900 nM

Cc1ccc(C(=O)Nc2ccc(CN3CCN(C)CC3)c(C(F)(F)F)c2)cc1N(C)C(=O)c1cccc(-c2cccs2)c1
IC50 [2]: > 10000 nM
